In brackets after ≈: the same amount, converted by molar mass. Activity calls are given as the source filed them. No cut-off for these calls is given here.
What was measured:
SMMC-7721 [1] = test: Cytotoxicity against human SMMC7721 cells after 48 hrs by MTT assay; format: functional, cell-based; conditions: SMMC-7721, 48 h
How it was run: (§1)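 Cells seeded at 10⁴ per well in DMEM with 10% FBS and grown overnight. Compound at a range of concentrations for 48 h, in triplicate. MTT (5 mg mL⁻¹ stock) added for the last 4 h, formazan dissolved in DMSO, absorbance read at 570 nm. Percent inhibition used to derive IC50. Values are mean ± SEM of at least three independent experiments.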

[2] = Lipophilicity, log P of the compound in 10% PEG400 aqueous solution; format: physicochemical
[3] = Cytotoxicity against human H460 cells after 48 hrs by MTT assay; format: functional, cell-based; conditions: NCI-H460, 48 h; how it was run: as §1
SK-OV-3 = test: Cytotoxicity against human SKOV3 cells after 48 hrs by MTT assay; format: functional, cell-based; conditions: SK-OV-3, 48 h; how it was run: as §1
[4] = Cytotoxicity against human PANC1 cells after 48 hrs by MTT assay; format: functional, cell-based; conditions: PANC-1, 48 h; how it was run: as §1
[5] = Cytotoxicity against human SGC7901 cells after 48 hrs by MTT assay; format: functional, cell-based; conditions: SGC-7901, 48 h; how it was run: as §1
MCF7 = test: Cytotoxicity against human MCF7 cells after 48 hrs by MTT assay; format: functional, cell-based; conditions: MCF7, 48 h; how it was run: as §1
EJ = test: Cytotoxicity against human EJ cells after 48 hrs by MTT assay; format: functional, cell-based; how it was run: as §1
[6] = Aqueous solubility of the compound in 10% PEG400 aqueous solution after 24 hrs by HPLC analysis; format: physicochemical
How it was run: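 Roughly 20.0 mg of solid in 5 mL of 10% PEG400 in water. Sonicated 10 min, then stirred 24 h at 25 °C in a water bath. Centrifuged 10 min at 10,000 rpm and the supernatant passed through a microporous membrane. Concentration measured by HPLC against a standard curve.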

SMMC-7721 [7] = test: Induction of apoptosis in human SMMC7721 cells assessed as viable cells at 12 uM after 48 hrs by annexin V-FITC/propidium iodide staining-based flow cytometry (reference value: 93.81%); format: functional; conditions: SMMC-7721, 48 h, read-out: Activity
SMMC-7721 [8] = test: Inhibition of Ras in human SMMC7721 cells assessed as reduction in phosphorylated ERK2 level after 8 hrs by immunoblotting analysis; format: cell-based
How it was run: (§2)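 SMMC-7721 cells at 1.5 × 10⁵/mL treated with 3.0, 6.0 or 12 µmol/L compound or vehicle for 8 h. Cells lysed, 50 µg protein per lane run on 12% SDS–PAGE gels. Blots probed for total and phospho-ERK1/2 (Thr202/Tyr204), total and phospho-Akt (Ser473), and β-actin. Densitometry relative to β-actin. Means ± SEM of three experiments.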

SMMC-7721 [9] = test: Inhibition of Ras in human SMMC7721 cells assessed as reduction in phosphorylated ERK1 level after 8 hrs by immunoblotting analysis; format: cell-based; how it was run: as §2
SMMC-7721 [10] = test: Induction of apoptosis in human SMMC7721 cells after 48 hrs by annexin V-FITC/propidium iodide staining-based flow cytometry; format: functional, cell-based
SMMC-7721 [11] = test: Inhibition of Ras in human SMMC7721 cells assessed as reduction in phosphorylated ERK2 level at 12 uM after 8 hrs by immunoblotting analysis; format: cell-based; how it was run: as §2
SMMC-7721 [12] = test: Induction of apoptosis in human SMMC7721 cells assessed as late apoptotic cells at 6 uM after 48 hrs by annexin V-FITC/propidium iodide staining-based flow cytometry (reference value: 1.55%); format: functional
SMMC-7721 [13] = test: Induction of apoptosis in human SMMC7721 cells assessed as increase in Bax level after 48 hrs by Western blotting analysis; format: functional, cell-based
How it was run: (§3)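 SMMC-7721 cells treated with or without compound at several concentrations for 48 h. Lysates immunoblotted for Bax, Bcl-2 and caspase-3, with β-actin as loading control. Band levels relative to β-actin quantified by densitometric scanning. Means ± SEM from three separate experiments.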

SMMC-7721 [14] = test: Induction of apoptosis in human SMMC7721 cells assessed as necrotic cells at 3 uM after 48 hrs by annexin V-FITC/propidium iodide staining-based flow cytometry (reference value: 0.77%); format: functional
SMMC-7721 [15] = test: Inhibition of Ras in human SMMC7721 cells assessed as reduction in phosphorylated Akt level at 12 uM after 8 hrs by immunoblotting analysis; format: cell-based; how it was run: as §2
SMMC-7721 [16] = test: Induction of apoptosis in human SMMC7721 cells assessed as viable cells at 3 uM after 48 hrs by annexin V-FITC/propidium iodide staining-based flow cytometry (reference value: 93.81%); format: functional; conditions: SMMC-7721, 48 h, read-out: Activity
SMMC-7721 [17] = test: Inhibition of Ras in human SMMC7721 cells assessed as reduction in phosphorylated Akt level after 8 hrs by immunoblotting analysis; format: cell-based; how it was run: as §2
SMMC-7721 [18] = test: Induction of apoptosis in human SMMC7721 cells assessed as necrotic cells at 12 uM after 48 hrs by annexin V-FITC/propidium iodide staining-based flow cytometry (reference value: 0.77%); format: functional
SMMC-7721 [19] = test: Induction of apoptosis in human SMMC7721 cells assessed as late apoptotic cells at 12 uM after 48 hrs by annexin V-FITC/propidium iodide staining-based flow cytometry (reference value: 1.55%); format: functional
SMMC-7721 [20] = test: Induction of apoptosis in human SMMC7721 cells assessed as reduction in Bcl2 level after 48 hrs by Western blotting analysis; format: functional, cell-based
SMMC-7721 [21] = test: Induction of apoptosis in human SMMC7721 cells assessed as late apoptotic cells at 3 uM after 48 hrs by annexin V-FITC/propidium iodide staining-based flow cytometry (reference value: 1.55%); format: functional
SMMC-7721 [22] = test: Induction of apoptosis in human SMMC7721 cells assessed as viable cells at 6 uM after 48 hrs by annexin V-FITC/propidium iodide staining-based flow cytometry (reference value: 93.81%); format: functional; conditions: SMMC-7721, 48 h, read-out: Activity
SMMC-7721 [23] = test: Inhibition of Ras in human SMMC7721 cells assessed as reduction in phosphorylated ERK1 level at 12 uM after 8 hrs by immunoblotting analysis; format: cell-based; how it was run: as §2
SMMC-7721 [24] = test: Induction of apoptosis in human SMMC7721 cells assessed as early apoptotic cells at 12 uM after 48 hrs by annexin V-FITC/propidium iodide staining-based flow cytometry (reference value: 3.87%); format: functional
SMMC-7721 [25] = test: Induction of apoptosis in human SMMC7721 cells assessed as increase in caspase-3 level after 48 hrs by Western blotting analysis; format: functional, cell-based; how it was run: as §3
SMMC-7721 [26] = test: Induction of apoptosis in human SMMC7721 cells assessed as early apoptotic cells at 6 uM after 48 hrs by annexin V-FITC/propidium iodide staining-based flow cytometry (reference value: 3.87%); format: functional
SMMC-7721 [27] = test: Induction of apoptosis in human SMMC7721 cells assessed as early apoptotic cells at 3 uM after 48 hrs by annexin V-FITC/propidium iodide staining-based flow cytometry (reference value: 3.87%); format: functional
SMMC-7721 [28] = test: Induction of apoptosis in human SMMC7721 cells assessed as necrotic cells at 6 uM after 48 hrs by annexin V-FITC/propidium iodide staining-based flow cytometry (reference value: 0.77%); format: functional

SMILES	IC50 (SMMC-7721 [1]) [µM]	logP [2]	IC50 [3] [µM]	IC50 (SK-OV-3) [µM]	IC50 [4] [µM]	IC50 [5] [µM]	IC50 (MCF7) [µM]	IC50 (EJ) [µM]	solubility at 24 h [6] [mg/mL]	viability at 12 µM (SMMC-7721 [7]) [%]	Activity (SMMC-7721 [11])	Activity (SMMC-7721 [15])	Activity (SMMC-7721 [18]) [%]	Activity (SMMC-7721 [19]) [%]	Activity (SMMC-7721 [23])	Activity (SMMC-7721 [24]) [%]	other results
CC(C)=CCC/C(C)=C/CC/C(C)=C/CSc1ccccc1C(=O)NCCCCCN	9.21	5.98	8.84	7.13	7.56	7.35	7.83	9.85	18 (≈ 40.6 mM)								
CC(C)=CCC/C(C)=C/CC/C(C)=C/CSc1ccccc1C(=O)NCCCCCNC(=O)c1ccccc1SC/C=C(\C)CC/C=C(\C)CCC=C(C)C	36.2		47.1	41.9	> 50	> 50	> 50	39.5	< 0.01								
CC(C)=CCC/C(C)=C/CC/C(C)=C/CSc1ccccc1C(=O)NCCCCCCNC(=O)c1ccccc1SC/C=C(\C)CC/C=C(\C)CCC=C(C)C	> 50		> 50	> 50	> 50	> 50	40.6	43.9									
CC(C)=CCC/C(C)=C/CC/C(C)=C/CSc1ccccc1C(=O)NCCOCCN	5.71	4.85	6.89	6.83	3.78	7.63	7.29	6.13	23.8 (≈ 53.4 mM)	15.3	Active	Active	0.21	24.84	Active	59.67	Activity (SMMC-7721 [8]): Dose-dependent effect; Activity (SMMC-7721 [9]): Dose-dependent effect; Activity (SMMC-7721 [10]): Dose-dependent effect; Activity (SMMC-7721 [12]): 18.68%; Activity (SMMC-7721 [13]): Dose-dependent effect; Activity (SMMC-7721 [14]): 0.24%; viability at 3 µM (SMMC-7721 [16]): 84%; Activity (SMMC-7721 [17]): Dose-dependent effect; Activity (SMMC-7721 [20]): Dose-dependent effect; Activity (SMMC-7721 [21]): 4.85%; viability at 6 µM (SMMC-7721 [22]): 49.4%; Activity (SMMC-7721 [25]): Dose-dependent effect; Activity (SMMC-7721 [26]): 29.84%; Activity (SMMC-7721 [27]): 10.9%; Activity (SMMC-7721 [28]): 2.07%
CC(C)=CCC/C(C)=C/CC/C(C)=C/CSc1ccccc1C(=O)O [SALIRASIB]	69.7	6.32	49.2	51.2	53.6	41.3	49.1	47.6	3.65 (≈ 10.2 mM)	80.4	Active	Active	0.21	5.87	Active	13.49	
